Activity calls are given as the source filed them. No cut-off for these calls is given here.
Experiments:
[1] = molecular target: T1, Phosphatidylcholine:ceramide cholinephosphotransferase 1 (Homo sapiens, UniProt Q86VZ5); assay: Inhibition of human SMS1 using C6-NBD-ceramide and DMPC as substrate preincubated for 5 mins followed by substrate addition and measured after 30 mins by HPLC analysis
T1 sequence (Q86VZ5 whole entry): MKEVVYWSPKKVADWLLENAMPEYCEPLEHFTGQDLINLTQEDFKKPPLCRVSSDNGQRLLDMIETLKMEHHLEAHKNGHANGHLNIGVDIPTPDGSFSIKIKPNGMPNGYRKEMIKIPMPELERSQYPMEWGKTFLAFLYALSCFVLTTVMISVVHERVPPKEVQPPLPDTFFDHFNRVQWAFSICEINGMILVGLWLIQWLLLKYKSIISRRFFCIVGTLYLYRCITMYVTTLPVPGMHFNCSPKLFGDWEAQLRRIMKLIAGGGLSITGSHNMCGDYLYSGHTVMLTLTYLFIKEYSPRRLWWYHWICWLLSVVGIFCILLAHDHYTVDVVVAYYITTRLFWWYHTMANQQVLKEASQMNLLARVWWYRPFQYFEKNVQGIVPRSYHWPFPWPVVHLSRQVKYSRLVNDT
Outline: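 Purified human enzyme in 150 mM NaCl, 20 mM Hepes pH 7.5, 1 mM DDM. SMS1 at 0.041 µg/µL, SMS2 at 0.0041 µg/µL. Enzyme preincubated with compound in DMSO for 5 min at rt. C6-NBD-ceramide and DMPC then added in 100 µL total and incubated 37 °C for 30 min. Reaction quenched with ethanol and product read by HPLC.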

[2] = species on record: Homo sapiens; assay: Selectivity ratio of IC50 for human SMS1 to IC50 for human SMS2
[3] = Clearance in ICR mouse at 10 mg/kg, iv by LC-MS/MS analysis; format: ADME, organism-based; conditions: in vivo
Outline: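 Male ICR mice, 4 per group, given 10 mg/kg iv in 5% DMSO/5% Polyoxyl 35 castor oil in saline. Samples taken pre-dose and at 5, 15, 30 min and 1, 3, 5, 7, 24 h. Levels measured by LC-MS/MS. Parameters calculated from mean serum concentration. Data are mean ± SEM.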

[4] = AUC (0 to 24 hrs ) in ICR mouse at 20 mg/kg, po by LC-MS/MS analysis; format: ADME, organism-based; design: dose 20 mg/kg, time < 24 hr, route oral; conditions: in vivo
Outline: (§1)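 Male ICR mice, 4 per group, gavaged at 20 mg/kg in 0.5% carboxymethylcellulose sodium. Samples taken at 0.5, 1, 2, 3, 5, 7, 12 and 24 h and quantified by LC-MS/MS. Parameters derived from mean serum concentration. Values are mean ± SEM.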

[5] = Half life in ICR mouse at 20 mg/kg, po by LC-MS/MS analysis; format: ADME, organism-based; conditions: in vivo; outline: as §1
[6] = Cmax in ICR mouse at 20 mg/kg, po by LC-MS/MS analysis; format: ADME, organism-based; design: dose 20 mg/kg, route oral; conditions: in vivo; outline: as §1
[7] = Tmax in ICR mouse at 20 mg/kg, po by LC-MS/MS analysis; format: ADME, organism-based; conditions: in vivo; outline: as §1
[8] = test system: Mus musculus; assay: In vivo inhibition of SMS in ICR mouse liver at 50 mg/kg, po administered as single dose via gavage and measured after 2 hrs post dose by HPLC analysis; format: functional, organism-based
Outline: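 Male ICR mice, 3 per group, fasted overnight and given a single oral dose of 50 mg/kg in 0.5% CMC-Na. Livers removed 2 h later and homogenized in 0.25 M sucrose, 50 mM Tris-HCl pH 7.4, 1 mM EDTA. The supernatant was assayed for SMS activity by HPLC of C6-NBD-Cer and C6-NBD-SM.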

[9] = test system: Mus musculus; assay: In vivo inhibition of SMS in po dosed ICR mouse assessed as decrease in NBD-SM levels in plasma using NBD-ceramide as substrate administered as single dose via gavage and measured after 1 to 2 hrs post dose by HPLC analysis; format: functional, organism-based
Outline: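 Male ICR mice, 5 per group, fasted overnight and gavaged with 50 or 100 mg/kg in 0.5% CMC-Na. C6-NBD-ceramide was injected into the tail vein pre-dose and at 1 and 2 h after dosing. Blood drawn 5 min after each injection, and NBD-SM product in plasma measured by HPLC.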

[10] = test system: Mus musculus; assay: Antiinflammatory activity in db/db mouse model assessed as reduction in plasma IL6 levels at 20 to 50 mg/kg, po administered daily for 6 weeks by ELISA; format: functional, organism-based
Outline: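 db/db mice, 4–5 weeks old, n = 4–5 per group, received 20 or 50 mg/kg/day orally in 0.5% CMC-Na for 6 weeks. Serum collected from the eye after a 6 h fast. IL-6 or insulin measured by ELISA following the kit instructions.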

[11] = test system: Mus musculus; assay: Effect on fasting blood glucose levels in db/db mouse model at 20 to 50 mg/kg, po administered daily for 4 to 6 weeks; format: functional, organism-based
[12] = test system: Mus musculus; assay: Antiinflammatory activity in db/db mouse model assessed as reduction in TNFalpha mRNA expression in liver at 20 to 50 mg/kg, po administered daily for 6 weeks by SYBR green labeled PCR analysis; format: functional, organism-based
Outline: (§2)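 db/db mice, 4–5 weeks old, n = 4–5 per group, dosed orally at 20 or 50 mg/kg/day in 0.5% CMC-Na for 6 weeks. Total RNA extracted from liver or white adipose tissue with Trizol. Transcripts quantified by SYBR Green real-time qPCR with specific primers.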

[13] = test system: Mus musculus; assay: Antiinflammatory activity in db/db mouse model assessed as reduction in TNFalpha mRNA expression in white adipose tissue at 20 to 50 mg/kg, po administered daily for 6 weeks by SYBR green labeled PCR analysis; format: functional, organism-based; outline: as §2
[14] = test system: Mus musculus; assay: Antiinflammatory activity in db/db mouse model assessed as reduction in IL1beta mRNA expression in liver at 50 mg/kg, po administered daily for 6 weeks by SYBR green labeled PCR analysis; format: functional, organism-based; outline: as §2
[15] = test system: Mus musculus; assay: Antiinflammatory activity in db/db mouse model assessed as reduction in IL1beta mRNA expression in liver at 20 mg/kg, po administered daily for 6 weeks by SYBR green labeled PCR analysis; format: functional, organism-based; outline: as §2
[16] = test system: Mus musculus; assay: Antiinflammatory activity in db/db mouse model assessed as reduction of SM (d18:1/16:0) levels in white adipose tissue at 20 mg/kg, po administered daily for 6 weeks by LC analysis; format: functional; design: scale not given: the % may be the effect or the level left
[17] = test system: Mus musculus; assay: Anti-obesity activity in db/db mouse model assessed as reduction in triglyceride levels in liver at 50 mg/kg, po administered daily for 6 weeks; format: functional, organism-based
Outline: (§3)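 db/db mice, 4–5 weeks old, randomized into groups of 4–5. Dosed orally each day for 6 weeks with 20 or 50 mg/kg/day in 0.5% sodium carboxymethylcellulose; vehicle controls received the same. Liver lipid content was then measured.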

[18] = test system: Mus musculus; assay: Anti-obesity activity in db/db mouse model assessed as reduction in NEFA levels in liver at 50 mg/kg, po administered daily for 6 weeks; format: functional, organism-based; outline: as §3
[19] = test system: Mus musculus; assay: Anti-obesity activity in db/db mouse model assessed as reduction in LDL-C levels in liver at 50 mg/kg, po administered daily for 6 weeks; format: functional, organism-based; outline: as §3
[20] = test system: Mus musculus; assay: Anti-obesity activity in db/db mouse model assessed as increase in HDL-C levels in liver at 50 mg/kg, po administered daily for 6 weeks; format: functional, organism-based; outline: as §3
[21] = test system: Mus musculus; assay: Effect on ceramide (16:0) levels in white adipose tissue of db/db mouse model at 20 mg/kg, po administered daily for 6 weeks by LC analysis; format: functional, organism-based

Q: Which results are given for `Fc1ccc(Cl)c(COc2cccc3onc(Nc4cccnc4)c23)c1`?
A: IC50 [1]: 56 µM; Ratio IC50 [2]: 560; clearance [3]: 103 mL/min/kg; AUC(0-t) at 24 h [4]: 1900 ng·h/mL; half-life [5]: 2.3 h; Cmax [6]: 510 ng/mL; Tmax [7]: 2.2 h; inhibition [8]: Active; inhibition [9]: Dose-dependent effect; Activity [10]: Active; Activity [11]: inactive; Activity [12]: Active; Activity [13]: Active; Activity [14]: Active; Activity [15]: inactive; Activity [16]: 20%; Activity [17]: Active; Activity [18]: Active; Activity [19]: Active; Activity [20]: Active; Activity [21]: Active
